The results in this text go back to ChEMBL document CHEMBL1123816, “Synthesis and antidepressant properties of novel 2-substituted 4,5-dihydro-1H-imidazole derivatives” (J Med Chem, 1987).

In test [1] the target is T1, Adrenergic receptor alpha-2 (Rattus norvegicus, UniProt P22086+P19328+P22909).
T1 sequence (P22086 whole entry): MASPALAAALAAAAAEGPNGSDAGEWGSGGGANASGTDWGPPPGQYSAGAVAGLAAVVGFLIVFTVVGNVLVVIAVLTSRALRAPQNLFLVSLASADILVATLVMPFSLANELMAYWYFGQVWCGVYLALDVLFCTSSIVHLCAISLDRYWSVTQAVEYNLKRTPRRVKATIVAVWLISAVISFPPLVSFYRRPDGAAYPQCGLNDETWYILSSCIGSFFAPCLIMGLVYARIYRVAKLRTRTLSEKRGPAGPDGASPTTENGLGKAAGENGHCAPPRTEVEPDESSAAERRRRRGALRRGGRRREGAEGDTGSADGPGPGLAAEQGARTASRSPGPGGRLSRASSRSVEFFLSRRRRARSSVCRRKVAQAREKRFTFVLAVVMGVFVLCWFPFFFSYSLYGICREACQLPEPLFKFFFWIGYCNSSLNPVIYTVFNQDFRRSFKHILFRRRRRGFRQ
T1 sequence (P19328 whole entry): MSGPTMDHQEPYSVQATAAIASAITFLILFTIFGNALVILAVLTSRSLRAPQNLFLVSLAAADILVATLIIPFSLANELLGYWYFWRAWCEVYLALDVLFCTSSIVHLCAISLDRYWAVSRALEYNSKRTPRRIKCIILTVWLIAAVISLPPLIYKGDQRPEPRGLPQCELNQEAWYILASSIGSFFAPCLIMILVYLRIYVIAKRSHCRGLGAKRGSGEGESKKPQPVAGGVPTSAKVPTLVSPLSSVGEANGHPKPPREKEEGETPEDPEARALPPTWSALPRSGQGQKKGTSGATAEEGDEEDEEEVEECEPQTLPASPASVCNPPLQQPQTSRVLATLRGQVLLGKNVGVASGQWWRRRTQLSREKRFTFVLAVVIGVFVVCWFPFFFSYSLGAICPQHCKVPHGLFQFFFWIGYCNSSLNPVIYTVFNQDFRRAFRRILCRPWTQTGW
T1 sequence (P22909 whole entry): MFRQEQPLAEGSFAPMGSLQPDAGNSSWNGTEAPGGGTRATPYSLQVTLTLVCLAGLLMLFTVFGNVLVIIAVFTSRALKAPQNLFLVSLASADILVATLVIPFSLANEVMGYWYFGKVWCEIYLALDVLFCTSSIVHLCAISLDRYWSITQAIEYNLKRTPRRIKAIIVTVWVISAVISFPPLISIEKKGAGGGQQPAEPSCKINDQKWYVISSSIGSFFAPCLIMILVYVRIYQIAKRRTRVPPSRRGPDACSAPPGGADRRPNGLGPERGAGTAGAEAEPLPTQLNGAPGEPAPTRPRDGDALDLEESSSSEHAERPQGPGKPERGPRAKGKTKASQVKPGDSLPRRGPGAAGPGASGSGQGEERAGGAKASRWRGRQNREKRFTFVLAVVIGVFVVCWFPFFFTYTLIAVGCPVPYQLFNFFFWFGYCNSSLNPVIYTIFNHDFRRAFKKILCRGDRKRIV
In words: Ability to displace [3H]clonidine from alpha-2 adrenergic receptor in rat brain homogenates in vitro. The class given is tissue-based.

In test [2] the target is T1, Adrenergic receptor alpha-2. Briefly: In vitro antagonistic activity against alpha-2 adrenergic receptor in isolated electrically stimulated rat vas deferens (clonidine-induced decrease in twitch height). It is filed as functional, tissue-based.
For test [3], the system named is Mus musculus. Briefly: Effective dose required for inhibition of tetrabenazine-induced ptosis in mouse by peroral administration. It is filed as functional. The conditions noted are these: po. The method in brief: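 Swiss Webster mice; test compound in 0.9% NaCl (10 mL/kg) given po 30 min before ip tetrabenazine methanesulfonate (50 mg/kg, in 0.9% NaCl with moderate heating). Ptosis scored subjectively 30 min after tetrabenazine on a 0–4 scale (0 = complete eye closure, 4 = no closure). ED50 with 95% confidence limits from quantal dose–response analysis.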

The test system of test [4] is Mus musculus. In words: Effective dose required to antagonise clonidine-induced antinociception(ACA) in mouse by peroral administration;Values ranges from: 0.5-3.8. The class given is functional. Conditions: po.
For test [5], the species on record is Rattus norvegicus. Briefly: Inhibition of [3H]dopamine uptake into rat brain synaptosomes in vitro. It is filed as functional. In outline:
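Male Sprague–Dawley rat corpus striatum (180–240 g) homogenized in 0.32 M sucrose; P2 synaptosomes. Preincubated 5 min at 25 °C in modified Krebs–Ringer phosphate with ascorbic acid, EDTA and nialamide. Uptake run 5 min with 0.1 μM final [3H]dopamine, ended by cold saline and GF/B filtration. Nonspecific uptake measured at 4 °C. IC50 with 95% confidence limits.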

For test [6], the species on record is Rattus norvegicus. In words: Inhibition of [3H]norepinephrine uptake into rat brain synaptosomes in vitro;Values ranges from: 8.6-21. The class given is functional. The method in brief:
(§1)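 Male Sprague–Dawley rat cerebral cortex (180–240 g) homogenized in 0.32 M sucrose; crude P2 synaptosomes. Preincubated 5 min at 25 °C in modified Krebs–Ringer phosphate with ascorbic acid, EDTA and nialamide. Uptake run 5 min with 0.1 μM final [3H]-5-HT or [3H]NE, stopped by ice-cold saline and filtration. Nonspecific uptake taken at 4 °C. Scintillation counting; IC50 with 95% confidence limits.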

The species entered for test [7] is Rattus norvegicus. Briefly: Inhibition of [3H]5-HT uptake into rat brain synaptosomes in vitro. It is filed as functional. The method in brief:
as §1

The test system of test [8] is Rattus norvegicus. Briefly: Minimum effective dose required for inhibition of serotonin uptake was determined by PCA method in rat by peroral administration. The class given is functional. Conditions: po, read-out: MED. In outline:
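Fasted male Sprague–Dawley rats (160–200 g) given test compound orally in water (10 mL/kg) 15 min before p-chloroamphetamine 3 mg/kg ip. Forebrain taken 3 h later, extracted in acidified butanol then heptane/0.1 N HCl. Serotonin in aqueous phase measured fluorometrically after o-phthalaldehyde condensation (excitation 360 nm). Minimum effective dose reported.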

For test [9], the target named is T2, Adrenergic receptor alpha-2 (Rattus norvegicus) (UniProt P22086+P19328+P22909). Briefly: In vitro antagonistic activity against alpha-2 adrenergic receptor in isolated electrically stimulated rat vas deferens (clonidine-induced decrease in twitch height) at 500 uM concentration;IA is Inactive, no antagonism at 500 uM. It is filed as functional.
Test [10] deals with Mus musculus. In words: Effective dose required for inhibition of tetrabenazine-induced ptosis in mouse by peroral administration;Values ranges from: 1.8-9.3. The class given is functional. The conditions noted are these: po.
Test [11] is filed under the species Rattus norvegicus. Briefly: Inhibition of [3H]dopamine uptake into rat brain synaptosomes in vitro;Values ranges from: 0.09-0.18. The class given is functional. In outline:
(§2)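 Male Sprague–Dawley rat (180–240 g) cortex (NE, 5-HT) or striatum (DA) crude P2 synaptosomes in 0.32 M sucrose. Preincubated 5 min at 25 °C with drug in Krebs–Ringer phosphate containing ascorbate, EDTA, nialamide; 0.1 μM final [3H]amine added for 5 min. Stopped by cold saline and GF/B filtration; nonspecific uptake at 4 °C. IC50 with 95% limits computed.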

For test [12], the species on record is Rattus norvegicus. Briefly: Inhibition of [3H]norepinephrine uptake into rat brain synaptosomes in vitro;Values ranges from: 0.01-0.07. The class given is functional. The method in brief:
as §2

For test [13], the species on record is Rattus norvegicus. In words: Inhibition of [3H]5-HT uptake into rat brain synaptosomes in vitro;Values ranges from: 0.14-0.22. It is filed as functional. The method in brief: as §2
Test [14] addresses T2, Adrenergic receptor alpha-2 (Rattus norvegicus). In words: In vitro antagonistic activity against alpha-2 adrenergic receptor in isolated electrically stimulated rat vas deferens (clonidine-induced decrease in twitch height) at 500 uM concentration.;IA is Inactive, no antagonism at 500 uM. The class given is functional.
The target is the same in test [15]. In words: In vitro antagonistic activity against alpha-2 adrenergic receptor in isolated electrically stimulated rat vas deferens (clonidine-induced decrease in twitch height) at 500 uM concentration. IA is Inactive, no antagonism at 500 uM. It is filed as functional.
The target is the same in test [16]. In words: In vitro antagonistic activity against alpha-2 adrenergic receptor in isolated electrically stimulated rat vas deferens (clonidine-induced decrease in twitch height)at 500 uM concentration. IA is Inactive, no antagonism at 500 uM. The class given is functional.

The source made the active and inactive calls. The rule behind the calls is not given here. Where only a bound is given, the exact number is not on record here.

For `CC1=C(CC2=NCCN2)Cc2ccccc21.Cl`, the Ki in test [1] stood at 6.9 nM. The compound further had a pA2 in test [2] of 7.71.
As to `C[C@H]1c2ccccc2CC[C@@H]1CC1=NCCN1.Cl`, the Ki in [1] was determined as 401 nM.
`CC1=C(Cc2ncc[nH]2)CCc2ccccc21` returned a Ki in test [1] of 88 nM. Also, the pA2 in test [2] was 6.92.
On to `c1ccc2c(c1)OCC(C1=NCCN1)O2` (centres undefined) [IDAZOXAN], for which the ED50 is over 30 mg/kg with Mus musculus [3] and 1.3 mg/kg with Mus musculus [4]. In addition, the IC50 in the test listed under Rattus norvegicus [5] is over 30000 nM; in the test listed under Rattus norvegicus [6] it was 13000 nM; in the test filed under Rattus norvegicus [7] it was over 30000 nM. For the same compound, in the test on Rattus norvegicus [8], the minimal effective dose was over 30 mg/kg.
`Cl.c1ccc2cc(CC3=NCCN3)ccc2c1` registered an inhibition constant (Ki) in test [1] of 48 nM. The pA2 in test [2] amounted to 7.67.
For `CC(C1=Cc2ccccc2CC1)C1=NCCN1.Cl` (centres undefined), in that order: 32 nM and 7.43.
`CCN1CCN=C1CC1=C(C)c2ccccc2CC1.Cl`: the Ki in [1] was determined as 548 nM. Further, in test [9], the pA2 entry is “inactive”.
`CN(C)CCCN1c2ccccc2CCc2ccccc21` [IMIPRAMINE] came in with an ED50 with Mus musculus [10] of 4.1 mg/kg. In addition, the IC50 was determined as 130 nM in the test filed under Rattus norvegicus [11], 30 nM in the test listed under Rattus norvegicus [12] and 180 nM in the test filed under Rattus norvegicus [13]. Moreover, the minimal effective dose with Rattus norvegicus [8] turned out to be 30 mg/kg.
Turning to `C[C@@H]1c2ccccc2CC[C@@H]1CC1=NCCN1.Cl`, the Ki in [1] amounted to 135 nM. In [2], the pA2 was 7.22.
The like results for `C1=C(CC2=NCCN2)Cc2ccccc21.Cl` were, in that order, 76 nM and 7.19.
On to `CC1=C(CC2=NCCCN2)CCc2ccccc21.Cl`, for which, in test [1], the Ki was 334 nM. In test [14], the pA2 entry was “inactive”.
In turn, `CC1=C(CC2=NCC(C)N2)CCc2ccccc21.Cl` (centres undefined) gave a Ki in [1] of over 800 nM. Moreover, the pA2 result in test [15] is “inactive”.
With `CC1=C(CC2=NCCN2C)CCc2ccccc21.Cl`, in test [1], the Ki stood at 436 nM. For the same compound, the pA2 result in [16] was “inactive”.
`Cc1c(CC2=NCCN2)ccc2ccccc12.Cl` displayed a Ki in test [1] of 6.6 nM. The pA2 in test [2] is on record as 7.35.

One may read the Ki as a dissociation constant, usually derived from enzyme kinetics or from competition with a known ligand. Read a high Ki as a looser hold on the target. A word on the pA2: it is a measure of antagonist potency on a negative log scale. As usually defined, the ED50 is the dose that gives a 50% effect, or the effect in half of the subjects. A lower ED50 goes with an effect at a small dose. For orientation: IC50 means the point on the concentration scale where inhibition reaches its midpoint.
